The record followed here is ChEMBL document CHEMBL4014276, “Diphenylurea derivatives for combating methicillin- and vancomycin-resistant Staphylococcus aureus” (Eur J Med Chem, 2017).

≈ marks a conversion by molar mass, not a printed value. Calls of active or inactive are those of the source.

In data set [1] the test system is Staphylococcus aureus. Briefly: Antibacterial activity against Staphylococcus aureus RN4220 NRS107 clinical isolate after 20 hrs by broth microdilution method. The data set is classed as functional. The settings on record: RN4220 NRS107, 20 h. Summed up: (§1)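 CLSI broth microdilution in cation-adjusted Mueller Hinton broth; compounds serially diluted, triplicate samples; 37 °C, 20 h. MIC read visually as lowest concentration with no visible growth; mean of triplicate determinations reported.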

Data set [2] deals with Staphylococcus aureus. Briefly: Antibacterial activity against methicillin-resistant Staphylococcus aureus USA100 NRS382 clinical isolate after 20 hrs by broth microdilution method. In kind it is functional. The settings on record: USA100 NRS382, 20 h. The procedure, abridged:
as §1

Data set [3] has as its system Staphylococcus aureus. Briefly: Antibacterial activity against methicillin-resistant Staphylococcus aureus USA200 NRS383 clinical isolate after 20 hrs by broth microdilution method. The data set is classed as functional. The settings on record: USA200 NRS383, 20 h. Summed up:
as §1
(In general: Dilution methods test growth across graded concentrations, often in twofold steps.)

Data set [4] relates to Staphylococcus aureus. Briefly: Bactericidal activity against vancomycin-resistant Staphylococcus aureus VRSA4 after 18 hrs by broth microdilution method. In kind it is functional. The settings on record: VRSA4, 18 h. The procedure, abridged:
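From MIC wells without visible growth, 5 uL spotted onto Tryptic soy agar, incubated 37 °C for at least 18 h; MBC taken as lowest concentration giving 99.9% growth inhibition.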

The test system of data set [5] is Staphylococcus aureus. Briefly: Antibacterial activity against vancomycin-resistant Staphylococcus aureus VRSA10 after 20 hrs by broth microdilution method. In kind it is functional. The settings on record: VRSA10, 20 h. The procedure, abridged: as §1
A short description of data set [6]: Intrinsic clearance in human liver microsomes in presence of NADPH by LC-MS/MS method. The settings on record: read-out: CLH. The data set is classed as ADME, microsome. For orientation: Liver microsomes are a subcellular fraction often used to study metabolism.
Data set [7] can be described thus: Half life in human liver microsomes in presence of NADPH by LC-MS/MS method. In kind it is ADME, microsome.
Data set [8] deals with Staphylococcus aureus. Briefly: Bactericidal activity against methicillin-resistant Staphylococcus aureus USA400 assessed as time required to reduce log10CFU of bacterial load at 4 times MIC by time kill assay. The data set is classed as functional.
A further data set concerns J774. Briefly: Cytotoxicity against mouse J774 cells up to 16 ug/ml after 24 hrs by MTS assay. The data set is classed as cell-based. The settings on record: j774, 24 h. The procedure, abridged: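 Murine macrophages cultured in DMEM plus 10% FBS, 37 °C, 5% CO2; compounds at 8, 16, 32, 64 µg/mL in triplicate for 24 h against DMSO-matched controls. MTS reagent 4 h, read at OD490. Viability as % of DMSO control (triplicate mean ± SD); one-way ANOVA, Dunnett's post hoc, P < 0.05.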
(Formazan colour is commonly taken as a measure of viable cells.)

Data set [9] relates to Staphylococcus aureus. Briefly: Bactericidal activity against methicillin-resistant Staphylococcus aureus USA400 NRS123 clinical isolate assessed as disruption of bacterial membrane by measuring leakage of 260 nM absorbing material at 5 times MIC after 30 mins by spectrophotometric method. The data set is classed as functional.
Data set [10] is described as follows: AUClast in naive Sprague-Dawley rat at 50 mg/kg ,po administered via gavage by LC-MS/MS method. The data set is classed as ADME, organism-based. The settings on record: in vivo. Also on record: dose 50 mg/kg, time 0 - last, route oral. The procedure, abridged: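 Male naïve rats, three animals; single oral gavage dose in 5% ethanol, 45% PEG 400, 50% water. Blood drawn into EDTA-K2 tubes over 24 h post dose; plasma protein-precipitated with acetonitrile, parent quantified by LC/MS/MS.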

What is called MIC is the smallest concentration in the dilution series that meets the test's criterion for growth inhibition. For orientation: MBC means the smallest concentration meeting the test's criterion for killing. A low value points to more potent killing. In general, half-life refers to how long it takes for the measured level to halve. Broadly, the AUC(0-t) is exposure summed from dosing to a finite time, without extrapolation to infinity. High values mean more exposure, low ones less exposure.

Take `C/C(=N\NC(=N)N)c1ccc(NC(=O)Nc2ccc(OC3CCCCCC3)cc2)cc1`: the minimum inhibitory concentration (MIC) in the data set on Staphylococcus aureus [1] is 2 µg/mL (≈ 4.73 µM); against Staphylococcus aureus [2], 2 µg/mL (≈ 4.73 µM); against Staphylococcus aureus [3], 2 µg/mL (≈ 4.73 µM); in the data set with Staphylococcus aureus [5], 8 µg/mL (≈ 18.9 µM). Further, the MBC in the data set with Staphylococcus aureus [4] came out at 4 µg/mL (≈ 9.47 µM). In addition, the microsomal CLint in data set [6] came out at 33.9 µL/min/mg. Also, in data set [7], the half-life is 1.14 h. In addition, in the data set on Staphylococcus aureus [8], the Time entry is “<=4 hr”. Besides, the Activity result with J774 is reported as “Non-Toxic”. In the data set with Staphylococcus aureus [9], the outcome was inactive. The molecule also yielded an AUC(0-t) in data set [10] of 218 ng·h/mL.
